# Screening results: PubChem, several laboratories
# A selection: hits, their analogues and other compounds. The true share with any hit is near 4.9%.
# STAT1 activator: increases IFN-gamma driven STAT1 reporter signal; NIH 3T3 STAT1-luciferase reporter, luminescence; 100% = IFN-gamma alone, no compound; activation (% of control), % at 5.5 µM; actives 2.6% (n = 200,000);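 active = activation above the screen-wide mean activation plus 3 SD, cut at about 130% in these data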;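 also: raw ratio to IFN-gamma control signal so 100% means no change and 0% no light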
# STAT3 activator: activators of IL-6 induced STAT3 signaling. actives 0.91% (n = 190,000). U3A cells, IL-6 STAT3-luciferase reporter, luminescence; 100% = signal with IL-6 EC80 alone. AID 871. activation (% of control), % at 5.6 µM;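 active = activation above the screen-wide mean of compound activation plus 3 SD, cut at about 130% in these data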;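 also: 0% = background luminescence of wells with medium and substrate only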
#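 System – human U3A cells carrying STAT3-luciferase construct · Probe or stimulus – Interleukin-6, 33 ng/mL · Schedule – compound 1 h, then IL-6 6 h at 37 °C · Signal – luminescence from STAT3-driven luciferase reporter · Evaluation – percent of IL-6-only median luminescence · Benchmarks – IL-6-only high control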
# NF-kB neuron act: NF-kB expression increase, human neuronal cells; NF-kB reporter expression; active compounds read high; actives 1.6% (n = 190,000); fold change at 12.5 µM; AID 1239; in the data active = fold change above about 3.3
# APP 5'UTR act: activates APP 5'UTR luciferase reporter | SH-SY5Y APP 5'UTR luciferase reporter, luminescence; zero percent = DMSO vehicle wells | activation, % at 2 µM | actives 1% (n = 190,000) | AID 1276;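 active = activation above a set limit, based on mean plus 3 SD of controls, cut at about 140% in these data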
# STAT3 blocker: inhibitors of IL-6 induced STAT3 signaling. U3A cells, IL-6 STAT3-luciferase reporter, luminescence; host cell line lacks STAT1. inhibition, % at 5.5 µM. actives 0.89% (n = 190,000). AID 862;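 active = inhibition above the mean inhibition across all screened compounds plus 3 SD, cut at about 44% in these data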;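 also: 0% = DMSO only wells and 100% = 100 µM nifuroxazide control wells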
# STAT1 inh: inhibitors of IFN-gamma induced STAT1 signaling; NIH 3T3 STAT1-luciferase reporter, luminescence; actives 0.35% (n = 200,000); inhibition, % at 5.5 µM;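 active = inhibition above a set limit, the mean inhibition across all tested compounds plus 3 SD, cut at about 34% in these data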;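 also: 0% = IFN-gamma with DMSO and 100% = IFN-gamma with 300 µM nifuroxazide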
# * marks the source's active call; other numbers are inactive results; . = not tested or not shown.
SMILES,STAT1 activator,STAT3 activator,NF-kB neuron act,APP 5'UTR act,STAT3 blocker,STAT1 inh
Cn1ccnc1SCC(=O)c1cccc(Br)c1,113.0,121.0,1.49,45.8,-17.8,-14.2
O=C(N/N=C/c1cc2c(cc1Cl)OCO2)c1ccccn1,134.2*,93.3,.,23.4,17.9,-38.0
Cc1ccc2nc(-c3ccc(N4C(=N)SC5CS(=O)(=O)CC54)cc3)sc2c1 (configuration not stated),130.0*,103.4,1.19,70.7,-4.5,-33.1
Cc1ccc(C(=O)NCCc2cccs2)cc1,45.4,35.6,1.75,83.1,80.7*,57.6*
O=[N+]([O-])c1ccc(O)c(C=Nc2ccc3nc(-c4ccccc4)[nH]c3c2)c1,140.1*,111.6,1.75,75.5,-17.0,-45.0
CC(=O)N(Cc1ccco1)c1nc(C(=O)Nc2ccc(Cl)cc2)c(C)s1,106.4,94.8,1.2,1.4,4.8,-6.7
CCOC(=O)c1cc(-c2ccc(C)cc2)nc2nc(SC)[nH]c(=O)c12,99.3,84.9,3.99*,3.5,16.2,0.8
S=C(c1ccc(-c2cc(Cl)ccc2Cl)o1)N1CCOCC1,107.3,103.8,1.05,19.6,-0.1,-9.8
NC(=S)Nc1cnc2ccccc2c1,104.4,105.4,1.41,32.8,-1.3,-4.8
CN(C)/N=C/c1ccc(OS(=O)(=O)c2ccccc2)cc1,139.9*,103.7,4.78*,89.2,0.3,-45.2
O=C(N/C(=C\c1cccc([N+](=O)[O-])c1)C(=O)N1CCOCC1)c1ccc([N+](=O)[O-])cc1,130.6*,117.0,0.68,0.1,-11.1,-34.7
C[n+]1ccccc1COc1ccc(C(C)(C)C)cc1,94.5,97.8,0.99,-0.8,3.9,5.4
O=C(N/N=C/c1cccc(F)c1)c1ccc(Cl)cc1,138.0*,95.8,2.7,19.9,10.2,-41.0
O=C1CC(c2ccccc2)Sc2nc3ccccc3n21 (configuration not stated),131.7*,80.0,2.45,167.8*,30.4,-33.4
Cc1ccc([N+](=O)[O-])cc1NC(=O)c1ccc2c(c1)OCO2,97.3,95.1,1.03,-26.1,10.9,1.5
CN(Cc1ccno1)Cc1cn(Cc2ccccc2)nc1-c1ccc2c(c1)OCO2,93.4,104.0,1.01,-8.6,1.4,6.9
COc1ccc(C(=O)/C=C/c2cn(CN3CCN(C)CC3)c3ccccc23)cc1,112.6,86.7,6.45*,52.2,19.9,-13.6
CCN(CC)C(=O)c1cc(-c2ccc(Br)cc2)on1,146.8*,90.3,3.34*,73.9,12.1,-51.7
CCN(CC)S(=O)(=O)c1cc(NC(=O)C(C)OC(=O)c2[nH]c(C)c(C(C)=O)c2C)ccc1C (configuration not stated),87.5,96.9,0.59,0.3,5.9,14.0
COc1cccc(C(=O)/C=C/c2ccc(OCC#N)c(OC)c2)c1,102.4,95.5,1.38,-13.8,4.6,-2.7
Cc1ccc(/C=N/NC(=O)CN(Cc2ccccc2)S(=O)(=O)c2ccc3c(c2)OCCO3)cc1,93.9,98.0,0.74,8.1,1.6,6.9
Oc1c(Br)cc(C=Nc2ccc3nc(-c4ccccc4)[nH]c3c2)c(O)c1Br,132.9*,102.3,0.83,69.8,9.0,-37.2
CSc1cccc(NC(=O)/C=C/c2ccccc2)c1,133.2*,96.6,2.74,109.1,4.6,-36.4
COCCN(C(=O)CCc1nnc(CCc2c[nH]c3ccccc23)o1)C(C)C,94.6,104.7,0.96,8.5,-1.0,4.4
N#CC1=C(N)OC2=C(CCc3ccccc32)C1c1ccccc1 (configuration not stated),104.4,112.7,4.7*,-96.2,-10.5,-5.0
SMILES,STAT1 activator,STAT3 activator,NF-kB neuron act,APP 5'UTR act,STAT3 blocker,STAT1 inh
O=C(N/N=C1\CCCc2ccccc21)c1ccc([N+](=O)[O-])cc1,121.9,107.5,0.64,-3.7,-9.0,-23.7
CSc1nc2ccc(NC(=O)c3cc4ccccc4o3)cc2s1,139.2*,78.0,4.87*,139.9*,23.2,-43.0
CC(C)Oc1ccccc1C1CC(=O)Nc2cc3c(cc21)OCO3 (configuration not stated),90.8,97.9,1.98,-91.9,6.5,10.1
Cn1c(O)c(N=NC(=O)c2ccco2)c2ccccc21,121.1,86.2,2.49,176.4*,20.0,-24.1
COc1ccc(Cc2n[nH]c(=S)n2Cc2ccccc2)cc1Cl,100.6,102.0,0.93,23.9,2.3,-2.2
COc1ccccc1/C=C/C=N/NC(=O)c1ccccn1,132.8*,80.4,4.64*,121.4,27.6,-35.0
O=C1N(Cc2cccc(Cl)c2)C[C@@H]2C[C@@H](c3cccn3-c3cccnc3)N3CCC[C@@]123,92.5,96.1,1.01,-15.7,6.0,6.6
Cc1ccc(NC(=O)CSc2nnc(-c3cccnc3)s2)cc1,99.1,104.5,1.22,-7.0,-3.2,1.0
COC(=O)c1ccc2nc(NC(=O)C3CCCCC3)sc2c1,124.1,107.0,1.57,141.1*,-2.1,-26.1
Cc1ccc(/C(N)=N/OC(=O)/C=C/c2ccccc2)cc1,99.9,92.4,2.26,6.5,11.1,0.1
CCN1CCN(C(CC(C)C)c2nnnn2CS(=O)(=O)c2ccc(C)cc2)CC1 (configuration not stated),101.9,100.4,1.02,-15.0,4.0,-3.8
Cc1ccc(S(=O)(=O)CCC(=O)OC(C)C(=O)c2c(C)[nH]c3ccccc23)cc1 (configuration not stated),93.6,99.8,1.24,-2.0,-2.2,9.0
CCCN1CCN(S(=O)(=O)c2ccc(OC)c(Br)c2)CC1,110.3,96.1,1.32,-4.6,8.0,-11.2
CCOc1ccc(NC(=O)c2nsc(Cl)c2Cl)cc1,150.0*,95.9,6.4*,234.0*,9.1,-56.1
COC(=O)c1ccc(NC(=O)CN(c2ccc(OC)cc2)S(C)(=O)=O)cc1,134.0*,122.1,2.8,20.0,-24.0,-36.8
CCCCCCCCCCOC(=O)c1csc2nnsc12,100.4,105.3,1.34,9.5,-1.4,-0.5
O=C(c1ccc(-c2ccc([N+](=O)[O-])cc2)o1)N1CCCCC1,128.3,110.1,4.78*,180.0*,-14.8,-31.8
CC(C)(C)C(=O)Nc1ccc2oc(-c3cc(F)c(F)cc3Cl)nc2c1,141.7*,100.3,4.26*,111.6,1.2,-45.3
CCCCNC(=O)Nc1nc2ccc(CC)cc2s1,144.3*,95.0,1.89,84.9,13.8,-46.8
COCC(=O)n1nc(-c2ccccc2)nc1NCc1ccc(N(C)C)cc1,142.3*,111.9,2.15,51.9,-9.2,-49.9
COc1ccc(-c2cc(=O)c3cc(O)ccc3o2)cc1,145.0*,.,6.55*,129.4,.,-50.9
Nc1ccc(Nc2nc(-c3cc4ccccc4oc3=O)cs2)cc1,144.2*,80.2,8.98*,94.8,25.4,-50.3
c1ccc(OCCOc2ncnc3ccccc23)cc1,133.1*,98.4,2.54,28.8,6.2,-33.6
O=C(Nc1ccon1)c1sc2cc(F)ccc2c1Cl,130.8*,118.8,2.37,33.6,-19.2,-35.2
CC(=O)c1ccc(N2CCN(C(=S)Nc3cccc(F)c3)CC2)cc1,114.5,87.9,0.65,8.0,15.6,-15.9
O=C(N/C(=C\c1ccc([N+](=O)[O-])cc1)C(=O)N1CCCCC1)c1ccccc1Br,95.3,106.5,1.22,11.1,-2.6,5.3
CC1(C)CC(NC(=O)c2c(N)no[n+]2[O-])CC(C)(C)N1,102.1,110.9,0.79,2.9,-4.6,-3.3
CCOC(=O)N1CCN(C(=O)CSCc2ccccc2)CC1,129.8*,108.4,1.64,54.8,-11.5,-33.5
CC(c1ccccc1)N1C(=O)NC(NC(=O)C(C)(C)C)(C(F)(F)F)C1=O (configuration not stated),99.1,102.3,1.03,-0.5,-2.4,1.1
